One experiment relates to Melanocyte. Description: MTT cytotoxicity / cell viability assay, normal melanocytes. Format: cell-based. The following applies: Homo sapiens, 48 h. The essentials: (§1)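 Cells in 5–10% FBS/DMEM were seeded at 5×10³ per well, refed at 24 h and grown to 70% confluence. They were treated for 48 h at 37°C, 5% CO2 with two-fold serial dilutions of test compound in DMSO (≤0.1%), […], in 8–10 repeats. After MTT, absorbance was read at 562 nm. Viability was expressed relative to DMSO controls and IC50 derived by nonlinear regression. Data are mean ± SD of ≥5 independent experiments in octuplicates.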

The target in another experiment is CDK2/Cyclin A (Homo sapiens, UniProt P24941). Description: In vitro kinase activity assay. Type of experiment: biochemical. The following applies: 10-dose, three-fold serial dilution from 100 μM. The essentials: (§2)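 Kinase profiling was run at Reaction Biology. IC50 values came from 10-dose mode, three-fold serial dilutions starting at 100 μM. Reference inhibitors were co-assayed at 1 and 10 μM.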

The next experiment concerns UWBCC1 cells. Description: MTT cytotoxicity / cell viability assay, UWBCC1. Format: cell-based, human. The following applies: Homo sapiens, 48 h. The essentials: as §1
A further experiment addresses mTOR/FRAP1 (Homo sapiens, UniProt P42345). Description: In vitro kinase activity assay. Format: biochemical. The essentials:
as §2

Experiment [1] has as its system A375 cells. Description: MTT cytotoxicity / cell viability assay, A375. Format: cell-based, human. The essentials: as §1
Experiment [2] has as its system A431 cells. Put plainly: DAPI staining of apoptotic nuclei, A431. Type of experiment: cell-based, human. The essentials:
(§3)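 Equal numbers of cells were seeded in T-25 flasks and exposed to test compound at different concentrations for 36 h. Cells were PBS-washed, stained with DAPI in PBS and imaged by fluorescence microscopy at 10x and 1.6×10x. Apoptotic nuclei were scored by morphology and expressed as percentage of cells.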

In experiment [3] the test system is A431 cells. Put plainly: MTT cytotoxicity / cell viability assay, A431. Format: cell-based, human. The essentials:
as §1

Experiment [4] relates to A375 and A431 cells. Description: Colony formation assay. Type of experiment: cell-based, human. The following applies: A375 and A431, ½IC50, IC50, 2×IC50, concentration-dependent. The essentials:
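DMSO ≤0.1% v/v was the vehicle control. Cells were trypsinized and ~1000 reseeded per 10-cm2 plate, then grown 10–14 days drug-free at 37°C, 5% CO2, with medium renewed every 2–3 days. Colonies were stained with 0.5% Gentian violet in ~64% methanol/4% paraformaldehyde. Results are percent of control, mean ± SD of three independent experiments.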

The test system of a further experiment is SK-Mel-28 cells. Put plainly: MTT cytotoxicity / cell viability assay, SK-Mel-28. Format: cell-based, human. The essentials: as §1
For experiment [5], the system named is A375 and A431 cells. Put plainly: Western blot analysis of apoptosis, cell cycle and c-Kit markers. Type of experiment: cell-based, human. The following applies: A375 and A431, IC50 and 2×IC50, 48 h. The essentials: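 Cells were plated at 3×10⁵ overnight and treated at 0, IC50 or 2×IC50 (<0.1% DMSO) for 48 h. Lysates were made in ice-cold RIPA with protease/phosphatase inhibitors and PMSF (15 min), then run on SDS-PAGE. Blots were probed with primary antibodies at 1:250–1:1000 and HRP secondary at 1:2000. Bands were normalized to β-actin, GAPDH or Rab11 and given as % expression; three independent experiments, one-way ANOVA with Dunn's test.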
On the technique in general: In western blotting, separated proteins are transferred to a membrane and probed.

The next experiment has as its target CDK2/Cyclin E (Homo sapiens, UniProt P24941). Put plainly: In vitro kinase activity assay. The following applies: 10-dose, three-fold serial dilution from 100 μM. Type of experiment: biochemical. The essentials: as §2
Another experiment deals with HaCaT. Put plainly: MTT cytotoxicity / cell viability assay, HaCaT keratinocytes. The following applies: Homo sapiens, 48 h. Format: cell-based. The essentials:
as §1

The next experiment deals with c-Kit (Homo sapiens, UniProt P10721). Put plainly: In vitro kinase activity assay. Format: biochemical. The essentials:
as §2

Experiment [6] relates to A375 cells. Put plainly: DAPI staining of apoptotic nuclei, A375. Format: cell-based, human. The essentials: as §3
Experiment [7] deals with A375 and A431 cells. Put plainly: Scratch wound healing assay. Format: cell-based, human. The following applies: A375 and A431, ½IC50, IC50, 2×IC50, 48 h, dose-dependent. The essentials: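 Confluent A375 or A431 monolayers in complete DMEM received two parallel scratches made with a 200-μL pipette tip, then were washed. Wells were treated at ½IC50, IC50 or 2×IC50 for 48 h. Wound area was measured by image analysis as a percentage of the initial cell-free area versus 0 h and 48 h controls. Data are mean ± SD of three independent experiments; one-way ANOVA with Dunn's test.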

Consider one molecule from article PMC7870562 (Bioorganic chemistry, 2020).

Each structure is given as a SMILES string.

c-Kit, sequence (P10721 26-976): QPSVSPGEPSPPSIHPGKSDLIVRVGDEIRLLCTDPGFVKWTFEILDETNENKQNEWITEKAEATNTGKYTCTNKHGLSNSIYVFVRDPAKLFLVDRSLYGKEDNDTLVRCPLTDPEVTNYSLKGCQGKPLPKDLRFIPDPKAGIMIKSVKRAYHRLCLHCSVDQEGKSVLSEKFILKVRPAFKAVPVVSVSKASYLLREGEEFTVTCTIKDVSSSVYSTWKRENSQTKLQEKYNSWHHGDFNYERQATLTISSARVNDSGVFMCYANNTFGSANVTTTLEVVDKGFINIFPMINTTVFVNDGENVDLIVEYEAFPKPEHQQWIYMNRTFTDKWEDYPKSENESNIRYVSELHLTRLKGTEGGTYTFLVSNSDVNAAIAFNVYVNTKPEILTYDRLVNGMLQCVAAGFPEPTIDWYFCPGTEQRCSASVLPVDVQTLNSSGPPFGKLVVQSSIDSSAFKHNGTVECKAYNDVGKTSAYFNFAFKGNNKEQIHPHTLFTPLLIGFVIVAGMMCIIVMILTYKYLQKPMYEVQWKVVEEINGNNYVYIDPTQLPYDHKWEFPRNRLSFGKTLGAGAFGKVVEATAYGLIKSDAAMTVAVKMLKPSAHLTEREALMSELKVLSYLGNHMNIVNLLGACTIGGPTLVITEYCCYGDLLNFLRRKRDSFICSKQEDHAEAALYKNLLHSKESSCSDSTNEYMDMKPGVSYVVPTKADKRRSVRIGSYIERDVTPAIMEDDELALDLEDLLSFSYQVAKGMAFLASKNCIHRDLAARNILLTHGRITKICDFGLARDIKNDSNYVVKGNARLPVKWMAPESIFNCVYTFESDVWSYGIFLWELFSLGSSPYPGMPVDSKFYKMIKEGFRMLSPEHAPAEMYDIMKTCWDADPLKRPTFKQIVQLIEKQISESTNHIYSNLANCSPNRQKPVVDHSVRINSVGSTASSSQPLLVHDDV

As usually defined, the IC50 is the concentration needed to halve the response being measured. Read a high IC50 as weaker potency in that assay. Take `Cc1cc([N+](=O)[O-])c2oc(-c3ccc(Br)cc3)c(O)c(=O)c2c1` [F20, 2-(4-Bromophenyl)-3-hydroxy-6-methyl-8-nitro-4H-chromen-4-one]: the IC50 turned out to be 35 ± 0.23 µM with Melanocyte; 4.77 µM at CDK2/Cyclin A; 0.12 ± 0.11 µM in the experiment with UWBCC1 cells; 6.3 ± 1 µM with A375 cells [1] (Homo sapiens, A-375, 48 h); 0.2 ± 0.1 µM in the experiment on A431 cells [3] (Homo sapiens, A-431, 48 h); 17 ± 3 µM with SK-Mel-28 cells (Homo sapiens, SK-MEL-28, 48 h). For the same molecule, the IC50 against CDK2/Cyclin E was above 100 µM; in the experiment with HaCaT it was 34 ± 0.6 µM; on c-Kit it was 0.09 µM. Further, the “inhibition of mTOR kinase activity (in words)” value against mTOR/FRAP1 is given as “did not substantively inhibit”. Moreover, the selectivity index is listed as 5.6 in the experiment with A375 cells [1] (IC50 melanocytes / IC50 A375), around 170 in the experiment with A431 cells [3] (IC50 HaCaT / IC50 A431) and 2.1 in the experiment on SK-Mel-28 cells (IC50 melanocytes / IC50 SK-Mel-28). In addition, the “DAPI (+) apoptotic cells” value with A431 cells [2] (A431, treated 36 hours at IC50) is 27.7%; in the experiment with A431 cells [2] (A431, treated 36 hours at ½IC50) it was 14.6%; with A375 cells [6] (A375, treated 36 hours at IC50), 20.4%; in the experiment with A375 cells [6] (A375, treated 36 hours at ½IC50), 8.2%. Besides, the “percentage of colonies (in words)” value with A375 and A431 cells [4] is recorded as “significantly reduced”. The “expression level of pro-apoptotic protein Bax” value with A375 and A431 cells [5] is reported as “significantly increased”. Moreover, in the experiment on A375 and A431 cells [5], the “level of anti-apoptotic protein Bcl-2” value is “decreased”. The “protein expression levels of cyclin A2, cyclin E2 and CDK2” value with A375 and A431 cells [5] is “significantly suppress”. In the experiment on A375 and A431 cells [5], the “protein expression levels of phosphorylated c-Kit” value is on record as “significantly suppressed”. For the same molecule, in the experiment with A375 and A431 cells [5] (vs untreated controls), the “protein expression levels of cleaved caspases −3, −7, −8 and PARP” value is on record as “elevated”. Besides, the “scratched wound area closure (in words)” value in the experiment with A375 and A431 cells [7] is “significantly decreased”.
